Experimental data reported in publication PMC10760106 (bioRxiv, 2023).
Each block holds one molecule with its values, some of them ahead of it.

Tests used:
[1] = system: HiBiT F3 in ARPE-19 cells; assay: non-HTS extracellular/intracellular HiBiT F3 assay; type: cell-based, human; conditions: for HiBiT F3 secretion (extracellular) / intracellular HiBiT F3 levels: dose-responsive, ARPE-19
Summary of the method: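 HiBiT F3 ARPE-19 cells were plated at 200,000 cells/mL, and test compound in medium was added the next day. Treatment lasted 72 h or 1 week, with medium and compound renewed after 96 h for 1-week wells. For intracellular signal, cells were washed in HBSS and lysed 5 min with shaking in lytic buffer containing LgBiT (1:100) and substrate (1:50). Luminescence was read on 40 μL of lysate.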

[2] = system: BLamD in R345W+/+ knockin mice; assay: basal laminar deposit; type: in vivo, mouse; conditions: treated mice (30/720 FOV), 25 mg/kg i.p., 1 mo; untreated 14.205%
[3] = system: HiBiT WT F3 and HiBiT R345W F3 ARPE-19 cells; assay: extracellular HiBiT assay on transwells, WT and R345W F3; type: cell-based, human; conditions: 1 μM, 1 week, serum-free
Summary of the method: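 Cells carried HiBiT-tagged WT or R345W F3 in ARPE-19, with R345W made by knock-in in clonal cells. They were seeded on polyester transwells (~100,000/well for 12-well, ~30,000/well for 24-well) and switched to serum-free medium the next day, with changes every 3–4 days. After 1 week, cells were treated 1 week with 1 μM test compound or 0.1% DMSO in serum-free medium. Apical and basal media were then assayed for extracellular HiBiT luminescence.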

[4] = system: ARPE-19 cells; assay: lactate dehydrogenase; type: cell-based, human
Summary of the method: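 Test compound was applied to ARPE-19 cells for 72 h or 1 week. Media were spun at 1,000 RPM for 5 min. In technical triplicate, 50 μL of cleared medium was mixed with an equal volume of LDH reaction buffer for 30 min at 37°C. DMSO-treated medium served as control, and lysis buffer-treated cells served as positive control.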

[5] = system: HiBiT F3 in primary human dermal fibroblasts; assay: HiBiT F3 assay in primary dermal fibroblasts; type: cell-based; conditions: 72 h, dose-responsive
[6] = system: HiBiT F5 in ARPE-19 cells; assay: HiBiT fibulin-5; type: cell-based, human
[7] = system: transcriptome of HiBiT F3 ARPE-19 cells; assay: bulk RNAseq; type: cell-based, human; conditions: 1 μM, 1 week
Summary of the method: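 The next day, 1 μM test compound or DMSO (1:1000) was added, with a media change at 96 h. Total RNA was extracted 7 days after treatment start and stored at −80°C. PCR-amplified libraries were bead-purified and quality-checked on a Bioanalyzer before sequencing.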

[8] = system: MMP2; assay: MMP2 zymography; type: cell-based, human; conditions: 1 μM, 1 week, HiBiT WT F3 and R345W F3 cells
Summary of the method: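 HiBiT WT or R345W F3 ARPE-19 cells were grown on polyester transwells in serum-free medium for 1 week, then treated 1 week with 1 μM test compound or 0.1% DMSO. Apical and basal media went in non-reducing SDS buffer onto 10% gelatin gels (140 V, 90 min). Gels were renatured 30 min at RT, developed 30 min at RT, then overnight at 37°C in fresh developing buffer. Coomassie R-250 staining and densitometry followed.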

[9] = preclinical neurological disorder studies; ref [61]; cited from earlier work
[10] = system: secreted proteome of HiBiT ARPE-19 cells; assay: secreted proteome visualization and mass spectrometry; type: cell-based, human
[11] = system: HiBiT mouse F3 in NIH-3T3 cells; assay: HiBiT F3 assay in NIH-3T3 fibroblasts; type: cell-based; conditions: NIH-3T3 mouse cells, 72 h
[12] = system: TCF-dependent Wnt signaling in HiBiT F3 ARPE-19 cells; assay: 7xTCF reporter; type: cell-based, human; conditions: 1 μM, one week, 7TFP cells
[13] = CHIR PK experiment with LC-MS/MS; type: in vivo, mouse
Summary of the method: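 C57BL/6J mice (three per time point, at least one male and one female) received 25 mg/kg i.p. of test compound. It was given as 5 mg/mL in 2% DMSO/5.7% Captisol in PBS. Tissues were collected at 0, 30, 180, 360, 960 and 1440 min under isoflurane, and retina and liver were homogenized in PBS. […] Eye level was estimated from a vitreous volume of ~4.4 μL.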

[14] = system: HiBiT F3 ARPE-19 cells; assay: Cell Titer Glo 2.0 viability counter screen; type: cell-based, human; conditions: 1.66 and 5 μM, 48 h
[15] = system: HiBiT F3 ARPE-19 cells (fibulin-3 production); assay: HTS whole-well HiBiT F3 assay; type: cell-based, human; conditions: 0.2 nM – 50 μM, 24 h
Summary of the method: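 Genome-edited heterogeneous ARPE-19 cells (2xFLAG-VS-HiBiT inserted after Ser16 of F3) were seeded at ~5,000 cells/well in 384-well plates and grown 24 h at 37°C. Medium was exchanged, and test compound in 0.1% DMSO was applied for 24 h. Plates were cooled 20 min at RT, then received a lytic buffer master mix with LgBiT (1:100) and lytic substrate (1:50). After 5 min shaking, whole-well luminescence was read.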

[16] = both, C57BL/6J, mouse, eye, ip, 25 mg/kg
[17] = both, C57BL/6J, mouse, liver, ip, 25 mg/kg
[18] = both, C57BL/6J, mouse, plasma, ip, 25 mg/kg
[19] = both, C57BL/6J, mouse, retina, ip, 25 mg/kg

Molecule: Cc1c[nH]c(-c2cnc(NCCNc3ccc(C#N)cn3)nc2-c2ccc(Cl)cc2Cl)n1 [CHIR99021]
- reduction of F3 secretion ([1]; 1 μM, one week): 49.9 ± 7.0%
- reduction of HiBiT F3 secretion ([1]; 10 μM, 72 h): up to 76%
- HiBiT F3 secretion (extracellular) ([1]; 72 h): significantly reduced
- intracellular HiBiT F3 levels ([1]; 72 h): significantly reduced
- FOVs containing deposits (BLamDs) [2]: 4.167%
- apically and basally secreted HiBiT WT F3 and HiBiT R345W F3 [3]: significantly reduced
- toxicity by LDH release ([4]; 72 h): non-toxic
- cell death by LDH release ([4]; prolonged low level, one week): does not increase cell death
- intracellular HiBiT F3 [5]: significantly reduced
- secreted HiBiT F3 [5]: significantly reduced
- secreted F5 ([6]; 72 h, all concentrations used): dose-responsive reduction
- F5 secretion ([6]; week-long treatment, only at 1 and 10 μM): significantly reduced
- PEDF (SERPINF1) in proteomics and RNAseq datasets [7]: significantly upregulated
- transcripts of TYR and TYRP1 [7]: significantly upregulated
- reduction of MMP2 levels in apical media [8]: 16-17%
- reduction of MMP2 levels in basal media [8]: 29-31%
- blood-brain barrier crossing [9]: can cross the blood-brain barrier
- total protein secretion (SDS-PAGE of concentrated media) ([10]; 10 μM): clear increase
- banding pattern or intensity of secreted protein ([10]; 0.1 or 1 μM): relatively little detectable change
- F3 production [11]: reduced F3 production
- TCF activation (FLuc) [12]: without triggering TCF activation
- estimated peak concentration of CHIR in the eye ([13]; after 30 min, 25 mg/kg i.p., based on vitreous volume ~4.4 μL): ~ 1.3 μM
- concentration at 3 h [13, 16]: ~1100 nM
- concentration at 6 h [13, 16]: 364 nM
- concentration at 24 h [13, 16]: 151 nM
- Cmax [13, 17]: 33300 ng/g
- Tmax [13, 17]: 0.5 h
- concentration at 30 min [13, 17]: 33300 ng/g
- concentration at 180 min [13, 17]: 4680 ng/g
- concentration at 360 min [13, 17]: 1160 ng/g
- concentration at 960 min [13, 17]: 6.1 ng/g
- concentration at 1440 min [13, 17]: 5.2 ng/g
- half-life [13, 17]: 2 h
- MRT ([13]; both, C57BL/6J, mouse, liver, ip, 25 mg/kg, MRT, 25 mpk IP): 1.57 h
- AUC(0-t) [13, 18]: 15500 ng·h/mL
- CL/F [13, 18]: 27 mL/min/kg
- Cmax [13, 18]: 9250 ng/mL
- Tmax [13, 18]: 0.5 h
- concentration at 30 min [13, 18]: 9250 ng/mL
- concentration at 180 min [13, 18]: 490 ng/mL
- concentration at 360 min [13, 18]: 41 ng/mL
- concentration at 960 min [13, 18]: 0.3 ng/mL
- concentration at 1440 min [13, 18]: 0.4 ng/mL
- half-life [13, 18]: 1.97 h
- MRT ([13]; both, C57BL/6J, mouse, plasma, ip, 25 mg/kg, MRT, 25 mpk IP): 0.817 h
- Cmax [13, 19]: 527 ng/g
- Tmax [13, 19]: 0.5 h
- concentration at 30 min [13, 19]: 527 ng/g
- concentration at 180 min [13, 19]: 434 ng/g
- concentration at 360 min [13, 19]: 148 ng/g
- concentration at 960 min [13, 19]: 41 ng/g
- concentration at 1440 min [13, 19]: 61 ng/g
- half-life [13, 19]: 6.75 h
- MRT ([13]; both, C57BL/6J, mouse, retina, ip, 25 mg/kg, MRT, 25 mpk IP): 6.05 h
- AUClast ([13]; liver, 25 mpk IP, mouse): 4,231,688 ± 272,680 min*ng/g
- Vz_F ([13]; plasma, 25 mpk IP, mouse): 4.586 L/kg
- AUClast ([13]; retina, 25 mpk IP, mouse): 213,348 ± 17,725 min*ng/g
- MRT ([13]; retina, 25 mpk IP, mouse, 25 mg/kg): 6.03 h

Molecule: CN1CCN(S(=O)(=O)c2ccc(-c3cnc(N)c(C(=O)Nc4cccnc4)n3)cc2)CC1 [AZD2858]
- cytotoxicity profile [14]: favorable cytotoxicity profiles
- dose-response confirmation of HiBiT F3 reduction [15]: demonstrated dose-responsiveness

- Tmax ([13]; liver, 25 mpk IP, mouse): 0.5 h
- Tmax ([13]; plasma, 25 mpk IP, mouse): 0.5 h
- Tmax ([13]; retina, 25 mpk IP, mouse): 0.5 h
Molecule: Cc1cnc(-c2cnc(NCCNc3ccc(C#N)cn3)nc2-c2ccc(Cl)cc2Cl)[nH]1.Cl.Cl.Cl [CHIR trihydrochloride]

Molecule: [Cl-].[Li+] [LiCl, lithium chloride]
- HiBiT F3 secretion (extracellular) ([1]; 72 h): significantly reduced
- intracellular HiBiT F3 levels ([1]; 72 h): significantly reduced

Molecule: 6-bromoindirubin-3-oxime [BIO]
- HiBiT F3 secretion (extracellular) ([1]; 72 h): significantly reduced
- intracellular HiBiT F3 levels ([1]; 72 h): significantly reduced
